Data reported in ChEMBL document CHEMBL1151770, “Cespihypotins Q-V, verticillene diterpenoids from Cespitularia hypotentaculata” (2008).

What was measured:
Daoy = experiment: Cytotoxicity against human Daoy cells by MTT assay; assay type: functional; conditions: read-out: ED50 (the source's name)
Method in brief: (§1)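 Cells grown in serum-supplemented RPMI-1640 at 37 °C, 5% CO2. Seeded at 2880 cells/well for 4 h, then samples added at 1, 10, 20 and 40 µg/mL and incubated 3 days at 37 °C. MTT added for 5 h, formazan dissolved in DMSO, absorbance read at 550 nm. ED50 is the concentration giving 50% reduction of absorbance relative to untreated cells.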

WiDr = experiment: Cytotoxicity against human WiDr cells by MTT assay; assay type: functional; conditions: read-out: ED50 (the source's name); method in brief: as §1

Structure (SMILES)	EC50 (Daoy)	EC50 (WiDr)
C=C1CC[C@@H]2CC[C@]34O[C@@]3(C2(C)C)[C@@](O)(C/C(C)=C/C(=O)C1)O[C@H]4OC	40 µM	54 µM
C=C1CC[C@@H]2CCC3=C(C2(C)C)[C@@](OC)(C/C(C)=C/[C@@H](O)C1)O[C@H]3OC [CESPIHYPOTIN Q]	> 55 µM	> 55 µM
C=C1CC[C@@H]2CCC3=C([C@@H](C/C(C)=C/C(=O)C1)OC3=O)C2(C)C [CESPIHYPOTIN R]	> 55 µM	50 µM
C=C1CC[C@@H]2CCC(=O)[C@@](O)([C@@H](O)C/C(C)=C/C(=O)C1)C2(C)C [CESPIHYPOTIN T]	9.3 µM	7.5 µM
C=C1CC[C@@H]2CCC3=C([C@@H](C[C@]4(C)O[C@H]4[C@@H](O)C1)OC3=O)C2(C)C [CESPIHYPOTIN U]	> 60 µM	> 60 µM
C=C1CC[C@@H]2CCC3=C(C2(C)C)[C@](O)(C/C(C)=C/[C@@H](O)C1)OC3=O [CESPIHYPOTIN V]	60 µM	> 60 µM
CO[C@@]12[C@H](COC(N)=O)C3=C(C(=O)C(C)=C(N)C3=O)N1C[C@@H]1N[C@@H]12 [MITOMYCIN]	0.21 µM	0.18 µM
